# Measurements of several laboratories.
# Compare with care: the assays were run in different laboratories.
Structure (SMILES),test system,setting,half-life
CCn1c(=O)c(-c2cc(NC(=O)Nc3ccccc3)c(F)cc2Br)cc2cnc(NC)cc21,"beagle dog, plasma","oral, 5 mg/kg, single dose",6.96 h
COc1cc2c3c(n(CCCN4CCOCC4)c(=O)c2cc1OC)-c1cc2c(cc1C3=O)OCO2,"female beagle dog, plasma","intravenous, 100 mg/m², infusion",14 h
Oc1c(-n2ccnn2)cnn1-c1cc(N2CCOCC2)ncn1,"female dog, plasma","intravenous, 3 mg/kg",2.7 h
Cc1nnc2sc(C(=O)NCc3ccc(-c4cccnc4F)cc3)c(N)c2c1C,"dog, plasma",intravenous,1 h
CC[C@@H]1CN(C(=O)NCC(F)(F)F)C[C@@H]1c1cnc2cnc3[nH]ccc3n12,"beagle dog, plasma","oral, 1 mg/kg, single dose",11.6 h
C=CC(=O)Nc1cc(Nc2nccc(Nc3cc(Cl)c(F)cc3C(C)(C)O)n2)c(OC)cc1N1CC[C@@H](N(C)C)C1,"beagle dog, plasma","intravenous, 1 mg/kg",13.9 h
O=C(NCCN1CCCC1)c1cc(-c2ccc(CN3CCOCC3)cc2)nc2ccc(F)cc12,"male beagle dog, blood","intravenous, 1 mg/kg",13 h
Cc1cnc(N2CC3(CCOCC3)C2)c(C(=O)Nc2ccc(C(=O)N3CCc4cc(C(=O)Nc5c(C)cccc5F)sc4-c4ccccc43)cc2)c1,"dog, plasma","intravenous, 0.1 mg/kg, single dose",2.4 h
